Drawing on ChEMBL document CHEMBL1909502, “Design and synthesis of 2-(1, 3-dioxoisoindolin-2-yl)-N-(4-oxo-2-substitutedthiazolidin-3-yl) acetamide derivatives as potential anticonvulsant agents” (Eur J Med Chem, 2011), this text covers Activity, minimal effective dose and logP for 1 compound.

Active and inactive are the calls of the source. The calls are words filed in the database; no cut-off is given here.

Series [1] has as its system Mus musculus. Briefly: Anticonvulsant activity in Swiss albino CF1 mouse assessed as protection against maximal electroshock-induced seizures at 30 to 300 mg/kg, ip after 4 hrs postdose. Format: functional, organism-based. In outline:
(§1)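 Male Swiss albino CF-1 mice, 20–30 g. Compounds were suspended in 0.5% methyl cellulose and given i.p. at 0.01 mL/g, at 30, 100 and 300 mg/kg. MES and sc PTZ seizure tests followed reported procedures at 0.5 h and 4 h post-dose. The value is the minimal dose protecting 50% or more of the animals.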
In general terms: In the maximal electroshock model the usual endpoint is tonic extension of the hind limbs.

For series [2], the system named is Mus musculus. Kind of series: Anticonvulsant activity in Swiss albino CF1 mouse assessed as protection against subcutaneous pentylenetetrazole-induced seizures at 30 to 300 mg/kg, ip after 4 hrs postdose. Format: functional, organism-based. A digest of the protocol: as §1
For series [3], the system named is Mus musculus. Briefly: Neurotoxicity in Swiss albino CF1 mouse assessed as minimal motor deficit at 30 to 300 mg/kg, ip after 0.5 hrs by rotarod test. As to conditions: in vivo. Format: toxicity, organism-based. Also noted: dose 30-300 mg/kg, route intraperitoneal. A digest of the protocol:
(§2)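 Mice (male Swiss albino CF-1, groups of 5) were trained on an accelerating rotarod at 10 rpm with a 3.2 cm rod and had to stay on for two consecutive 90 s trials. Trained animals then received 30, 100 or 300 mg/kg i.p. Deficit was inability to stay on the rod for at least 1 min in each of three trials, checked at 0.5 h and 4 h. The value is the minimal dose giving deficit in 50% or more of the animals.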
A general note: Falling from the rotarod earlier than controls is read as motor impairment.

The subject of series [4] is Mus musculus. Kind of series: Neurotoxicity in Swiss albino CF1 mouse assessed as decrease in locomotor activity at 30 mg/kg, ip after 0.5 hrs postdose. Format: toxicity, organism-based. Also noted: dose 30 mg/kg, route intraperitoneal; scale not given: the % may be the effect or the level left. The following applies: in vivo. A digest of the protocol:
(§3)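 Compounds in 30% PEG 200 were given i.p. at 30 mg/kg to male Swiss albino CF-1 mice. Locomotor activity was scored digitally in an actophotometer for 10 min, 24 h before dosing and again 0.5 h and 4 h after. The value is the % decrease against the pre-treatment score, as mean ± SEM, with Student's t test at p < 0.05.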

For series [5], the system named is Mus musculus. Briefly: Anticonvulsant activity in ip dosed Swiss albino CF1 mouse assessed as protection against maximal electroshock-induced seizures after 0.5 hrs. As to conditions: read-out: MED. The format is functional. A digest of the protocol: as §1
Series [6] is described as follows: Octanol-phosphate buffer partition coefficient, log P of the compound at 5 mg after 24 hrs by UV spectroscopic analysis. Format: physicochemical. A digest of the protocol: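 Octanol/phosphate buffer partition at room temperature. 5 mg of drug was added to 10 mL octanol plus 10 mL buffer and shaken mechanically for 24 h. The mixture was left to equilibrate for 6 h, and the phases were separated and membrane-filtered. Drug in the aqueous phase was quantified by UV spectroscopy.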

Series [7] deals with Mus musculus. Briefly: Neurotoxicity in Swiss albino CF1 mouse assessed as decrease in locomotor activity at 30 mg/kg, ip after 4 hrs postdose. The format is toxicity, organism-based. Also noted: dose 30 mg/kg, route intraperitoneal; scale not given: the % may be the effect or the level left. The following applies: in vivo. In outline: as §3
The test system of series [8] is Mus musculus. Briefly: Neurotoxicity in Swiss albino CF1 mouse assessed as minimal motor deficit at 30 to 300 mg/kg, ip after 4 hrs by rotarod test. Format: toxicity, organism-based. Also noted: dose 30-300 mg/kg, route intraperitoneal. The following applies: in vivo. In outline: as §2
Series [9] concerns Mus musculus. Kind of series: Anticonvulsant activity in Swiss albino CF1 mouse assessed as protection against subcutaneous pentylenetetrazole-induced seizures at 30 to 300 mg/kg, ip after 0.5 hrs postdose. Format: functional, organism-based. A digest of the protocol: as §1

The logP is the decadic logarithm of the partition coefficient of the neutral form, usually between octanol and water. For `O=C(CN1C(=O)c2ccccc2C1=O)NN1C(=O)CSC1c1ccco1` (centres undefined), the outcome in [1], in [2] and in series [9] was inactive. Moreover, the Activity result is given as “Non-toxic” in series [3], 5.14% in series [4], 11.64% in [7] and “Non-toxic” in series [8]. For the same compound, in series [5], the minimal effective dose worked out at 100 mg/kg. The same compound displayed a logP at 24 h in [6] of 1.13.
